dFosB activator = activators of delta FosB homodimer, primary screen, biochemical, fluorescence polarization, TAMRA-CDK5 oligo, single point | Protein FosB (Mus musculus), P13346 | purified delta FosB; percent of positive-control signal above neutral wells | activation, % at 25 µM | 0.99% of 340,000 active;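 active = mean activation above about 17%, with every replicate also reaching it, limit read from the data, passing the limit was not always enough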
Target sequence (P13346 whole entry, looked up): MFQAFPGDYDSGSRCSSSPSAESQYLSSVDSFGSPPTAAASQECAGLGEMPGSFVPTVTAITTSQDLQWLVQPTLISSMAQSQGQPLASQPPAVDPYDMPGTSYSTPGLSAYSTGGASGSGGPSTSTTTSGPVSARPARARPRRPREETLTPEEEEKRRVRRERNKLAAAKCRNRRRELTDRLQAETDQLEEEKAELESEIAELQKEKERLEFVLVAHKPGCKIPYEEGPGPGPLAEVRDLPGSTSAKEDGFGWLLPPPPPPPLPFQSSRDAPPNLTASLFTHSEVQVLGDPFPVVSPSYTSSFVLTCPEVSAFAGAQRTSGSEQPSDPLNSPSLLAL
GSIS activator = GLuc luminescence reporter in INS-1E cells, primary screen for activators of glucose-dependent secretion of insulin. INS-1E GLuc reporter insulin secretion, 2-3 h. activation, % at 16.6 µM. 0.61% of 370,000 active;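 active = lowest replicate activation of at least 40%, so every replicate reaches that level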;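 note: 0% = median of neutral control wells and 100% = median of IBMX positive control wells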
miR-122 sensor = miR-122 Renilla sensor signal increase in Huh7, primary screen, miR-122 inhibitor project, cell-based, single point, plate reader | Huh7 miR-122 Renilla luciferase sensor, 48 h; neutral wells = 0, positive control = 100 | activation (reporter increase), % at 12.5 µM | 0.3% of 340,000 active | AID 602342, 2012;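 active = mean replicate activation score at least 90 and every replicate individually at or above 90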;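 note: higher luciferase means less miR-122 activity so hits act as miR-122 inhibitors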
HIV Env fusion = inhibitors of HIV-1 Env-driven cell-cell fusion, primary screen, HeLa-JRFL effector, CEM21 target cells, luciferase; inhibition, % at 12.3 µM; 1.1% of 360,000 active;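 active = mean replicate inhibition score of at least 50 and every replicate individually at or above 50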;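 note: 0% = plate neutral controls and 100% = maraviroc near 300 nM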
Cneo AK release = Cryptococcus neoformans cell lysis inducers, primary screen, AK release luminescence, single concentration; lysis activity, % at 15 µM; AID 651654, 2012; C. neoformans lysis, adenylate kinase release luminescence, 4 h; normalised: neutral wells 0, clomiphene wells 100; 0.2% of 360,000 active;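 active = mean lysis activity across replicates of at least 80%, whatever share of replicates individually reach that level; inactive = mean lysis activity below 80%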
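Assay system: C. neoformans cells. Amount: yeast cell density of 5 × 10^6 cells/mL. Technique: AK luminescence. Buffer or medium: YPD. Times: static 4 h at 37 °C with compound, 1 h detection. Dosing: single-point compound dose. Read-out: lysis from increased AK signal.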
Rtt109 Vps75 = inhibitors of C. albicans Rtt109/Vps75 HAT, primary screen, biochemical, ThioGlo CoA-SH fluorescence, plate reader; Histone acetyltransferase RTT109 (Candida albicans (strain SC5314 / ATCC MYA-2876)), …; inhibition, % at 34.9 µM; purified Rtt109/Vps75, 4 h; 0.16% of 330,000 active;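 active = inhibition of at least 50% in every replicate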
Target sequence (Q5AAJ8 whole entry, looked up): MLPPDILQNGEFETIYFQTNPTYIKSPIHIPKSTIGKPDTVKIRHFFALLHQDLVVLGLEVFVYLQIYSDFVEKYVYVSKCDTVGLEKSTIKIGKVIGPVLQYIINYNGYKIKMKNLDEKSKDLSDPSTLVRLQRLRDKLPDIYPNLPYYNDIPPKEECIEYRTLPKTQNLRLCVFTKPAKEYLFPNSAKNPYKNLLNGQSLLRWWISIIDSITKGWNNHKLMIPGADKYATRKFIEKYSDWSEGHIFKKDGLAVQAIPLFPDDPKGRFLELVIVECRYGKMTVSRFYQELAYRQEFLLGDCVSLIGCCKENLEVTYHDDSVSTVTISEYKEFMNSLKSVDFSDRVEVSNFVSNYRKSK
* = called active by the depositor; nt = no result given; [ ] = dose if it differs, or a comment. Rows were chosen to be rich in hits. Some 2.4% of all compounds tested hit in one or more screens of this group.

SMILES | dFosB activator | GSIS activator | miR-122 sensor | HIV Env fusion | Cneo AK release | Rtt109 Vps75
S=c1nc[nH]c2c1[nH]c1ccccc12 | 0 | nt | -5 | nt | 3 | 1
O=C(N[C@H]1C=C[C@H](CC(=O)N2CCc3ccccc3C2)O[C@@H]1CO)C1CCOCC1 | nt | 4 | nt | nt | nt | nt
CCCCNc1nc(N)ncc1[N+](=O)[O-] | 0 | 55* | -3 | -9 | -1 | 1
CN(C)c1ccc(C=c2c3cc([N+](=O)[O-])ccc3n3c2cc(-c2ccccc2)[n+]3C)cc1 | 14 | -29 | -9 | 47 | nt | 6
COc1ccc(CCNC(=O)CN2c3cccc4cccc(c34)S2(=O)=O)cc1OC | -9 | 98* | nt | -6 | -1 | -45
CCCCn1c(CN(C)Cc2ccccc2)nc2c1c(=O)n(C)c(=O)n2C | 1 | nt | -12 | 72* | 1 | -6
C[C@H](CO)N1C[C@H](C)[C@@H](CN(C)Cc2ccncc2)Oc2cc(C3=CCCCC3)ccc2S1(=O)=O | nt | 3 | 13[16.7 µM] | 64*[16.7 µM] | 3 | nt
CC(=O)c1ccc2c(c1)N(Cc1ccccc1)C(=O)C(C)S2 (stereo not given) | nt | 50* | 8 | -17 | 2 | nt
Cc1noc(C)c1S(=O)(=O)N(C)C[C@H]1OCCCC[C@@H](C)Oc2ccc(NC(=O)Nc3ccc(C(F)(F)F)cc3)cc2C(=O)N([C@@H](C)CO)C[C@@H]1C | nt | 1 | -2[16.7 µM] | 67*[16.7 µM] | -1 | nt
OCCCNc1nc(-c2ccc(Cl)cc2)nc2ccccc12 | -23 | 58* | nt | 33 | 1 | -2
C#CCn1c(=NC(=O)c2ccccc2[N+](=O)[O-])sc2cc(S(C)(=O)=O)ccc21 | 33* | 113 | nt | nt | nt | -3
Cc1cc(N/N=C/c2ccc(F)cc2)nc(NCc2ccccc2)n1 | nt | -25 | -3 | -7 | -7 | nt
CC1(C)c2ccccc2N(CC(N)=O)C12C=Cc1ccccc1O2 (stereo not given) | 12 | -4 | -3 | 18 | 0 | -6
C/C=C/c1ccc(C2[C@@H]3CN(C(=O)Nc4ccc(F)cc4)C[C@H]2N3)cc1 (stereo not given in full) | nt | -15 | nt | nt | nt | nt
C[C@@H]1C/C=C/C[C@H](c2ccc3c(c2)OCO3)NC(=O)[C@@H](C)N(C)C(=O)c2ccccc2O1 | nt | -6 | nt | nt | nt | nt
CC(C)NC(=O)N(C)C[C@H]1OCCCC[C@@H](C)Oc2ccc(N(C)C)cc2C(=O)N([C@H](C)CO)C[C@H]1C | nt | 13 | 3[16.7 µM] | -11[16.7 µM] | -1 | nt
CCC(=O)N(C)C[C@@H]1Oc2cc(C3=CCCCC3)ccc2S(=O)(=O)N([C@H](C)CO)C[C@@H]1C | nt | 7 | 3[16.7 µM] | 18[16.7 µM] | nt | nt
CCOCCCn1c(SCC(=O)NCc2ccco2)nc2c(sc3ccccc32)c1=O | -1 | -5 | -3 | 56* | 1 | 1
CC(C)Cc1nc2oc3c(N4CCN(CCO)CC4)ncnc3c2c2c1CCCC2 | -25 | -7 | -5 | -68 | 1 | 2
Cc1cc(S(=O)(=O)Nc2cccnc2)c(C)s1 | 0 | nt | 10 | -10 | 0 | -2
COc1ccc2c3c([nH]c2c1)[C@@H](CO)N(C(=O)c1ccc(F)cc1)CC31CCN(C)CC1 | nt | 0 | nt | nt | nt | nt
Cc1ccc(S(=O)(=O)Nc2nc(C)cc(NN)n2)cc1 | -9 | 46* | -4 | -28 | nt | 2
CCCCN(Cc1nc2ccccc2c(=O)[nH]1)C(=O)c1nn(C)c(=O)c2ccccc12 | -4 | 47* | nt | -42 | 0 | 3
Cn1c(=O)c2ncn(CC(=O)Nc3cccc(-c4nc5ccccc5s4)c3)c2n(C)c1=O | 78* | nt | 6 | nt | -12 | -4
O=S(=O)(NC1CC2CCC1C2)c1ccc2c(c1)OCCO2 (stereo not given) | -1 | nt | 126* | nt | -3 | 4
SMILES | dFosB activator | GSIS activator | miR-122 sensor | HIV Env fusion | Cneo AK release | Rtt109 Vps75
COc1ccc(S(=O)(=O)N2CCCCC2)cc1NC(=O)Cc1sc(C)nc1-c1ccc(F)cc1 | -2 | -38 | 0 | 80* | 3 | 6
COc1ccc(NC(=O)Nc2ccc3c(c2)C(=O)N([C@H](C)CO)C[C@H](C)[C@H](CN(C)Cc2ccc4c(c2)OCO4)OCCCC[C@H](C)O3)cc1 | nt | -23 | -8[16.7 µM] | 68*[16.7 µM] | 2 | nt
Cc1ccc(-c2nc(C#N)c(NCC3CCCO3)o2)cc1 (stereo not given) | -6 | 40* | nt | -26 | nt | 1
Cc1cccc(-c2nc3ccccc3c3nncn23)c1 | -30 | nt | nt | -9 | nt | -1
COc1ccc2c3c(n(C)c2c1)[C@@H](CO)N(C(=O)Nc1ccc(F)cc1)CC31CCN(CC2CCOCC2)CC1 | nt | -4 | nt | nt | nt | nt
COc1ccc(S(=O)(=O)Nc2cccc(-c3ccc4nncn4n3)c2)cc1F | -13 | 42* | nt | 14 | nt | 0
CNc1ccc2ncc(-c3ccc(OC)c(OC)c3)n2n1 | nt | 35 | -12 | 58* | -1 | nt
CN(C[C@H](c1ccccc1)N(C[C@H](Cc1ccccc1)N(CCc1ccccc1)N=O)N=O)N=O | -1 | -6 | nt | 32 | 0 | -3
CC(=NNC(=S)Nc1ccccc1)c1ccccn1 | nt | 8 | nt | 14 | nt | nt
CC(C)[C@@H]1CC[C@@H](C)C[C@H]1OC(=O)C[n+]1cc(-c2ccc(Cl)cc2)n2c1CCCCC2 | -16 | nt | nt | 83* | nt | 8
COc1ccc(/C=N/Nc2cc(C)nc3ccccc23)cc1 | 53* | -16 | nt | 2 | 0 | 1
CCN(CC)S(=O)(=O)c1cccc(C(=O)Nc2ccc(C#N)cc2)c1 | -7 | nt | 11 | 57* | 3 | 2
COc1cccc(-c2ccc3c(c2)[C@@H]2[C@@H](CCN2C(=O)c2ccc4c(c2)OCO4)[C@H](CO)N3C)c1 | nt | -24 | -6[16.7 µM] | nt | -15 | nt
COCCCNc1nc(-c2ccc(Cl)cc2)nc2ccccc12 | -19 | 5 | nt | 11 | 2 | -12

Screening data deposited in PubChem BioAssay by Broad Institute.
